Assay results reported in ChEMBL document CHEMBL1146338, “Synthesis and antioxidant activity evaluation of new 7-aryl or 7-heteroarylamino-2,3-dimethylbenzo[b]thiophenes obtained by Buchwald-Hartwig C-N cross-coupling” (Bioorg Med Chem, 2007).
In brackets after ≈: the same amount, converted by molar mass. Each block holds one molecule with its values, some of them ahead of it.

Tests used:
[1] = Antioxidant activity assessed as inhibition of lipid peroxidation at 0.0312 g/L after 2 hrs by beta carotene bleaching method; assay type: functional
Procedure, shortened: (§1)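 β-Carotene linoleate emulsion (β-carotene dissolved in chloroform) incubated with compound at 50 C in a water bath. A470 read at time zero, then every 20 min until the control lost colour; a blank without β-carotene was subtracted. Activity = (β-carotene after 2 h / initial β-carotene) × 100. Triplicate means; EC50 taken from the activity % versus concentration plot.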

[2] = Antioxidant activity assessed as reduction of ferric cyanide complex by reducing power assay; assay type: functional
Procedure, shortened: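 Oyaizu method: methanolic compound at various concentrations mixed with sodium phosphate buffer (200 mmol/L, pH 6.6) and 1% potassium ferricyanide, held 20 min at 50 C. 10% TCA added, then centrifuged. Supernatant diluted with water, 0.1% FeCl3 added, A700 read. Triplicate means; EC50 = concentration giving absorbance 0.5, from the A700 versus concentration plot. Standards: BHA, BHT, ascorbic acid.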

Erythrocyte [3] = assay: Inhibition of AAPH-induced ram erythrocyte hemolysis at 0.0625 g/L; assay type: functional; details: Ovis aries
Procedure, shortened: (§2)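 Erythrocytes from a male ram (churra galega transmontana) washed three times in 10 mM PBS pH 7.4. A 20% suspension combined with 200 mM AAPH in PBS and methanolic compound at different concentrations, shaken gently 3 h at 37 C. Diluted with PBS, centrifuged, supernatant A540 read. % inhibition set against the AAPH control without compound. Triplicate means; EC50 from the plot; L-ascorbic acid as standard.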

Erythrocyte [4] = assay: Inhibition of AAPH-induced ram erythrocyte hemolysis at 0.0156 g/L; assay type: functional; details: Ovis aries; procedure, shortened: as §2
Erythrocyte [5] = assay: Inhibition of AAPH-induced ram erythrocyte hemolysis at 0.0312 g/L; assay type: functional; details: Ovis aries; procedure, shortened: as §2
[6] = Antioxidant activity assessed as inhibition of lipid peroxidation at 0.0156 g/L after 2 hrs by beta carotene bleaching method; assay type: functional; procedure, shortened: as §1
[7] = tested on: Radical scavenging activity; assay: Antioxidant activity assessed as DPPH radical scavenging activity at 0.0625 g/L; assay type: functional
Procedure, shortened: (§3)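 Compound in methanol (0.3 mL, various concentrations) mixed with methanolic DPPH ([…] stock, 2.7 mL), shaken and held 60 min in the dark. Absorbance read at 517 nm. %RSA = [(ADPPH − AS)/ADPPH] × 100. Means of three independent samples. EC50 (50% scavenging) taken from the plot of %RSA against concentration; BHA and BHT as standards.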

[8] = tested on: Radical scavenging activity; assay: Antioxidant activity assessed as DPPH radical scavenging activity at 0.250 g/L; assay type: functional; procedure, shortened: as §3
[9] = tested on: Radical scavenging activity; assay: Antioxidant activity assessed as DPPH radical scavenging activity at 0.0156 g/L; assay type: functional; procedure, shortened: as §3
[10] = Antioxidant activity assessed as inhibition of lipid peroxidation at 0.125 g/L after 2 hrs by beta carotene bleaching method; assay type: functional; procedure, shortened: as §1
[11] = Antioxidant activity assessed as inhibition of lipid peroxidation after 2 hrs by beta carotene bleaching method; assay type: functional; procedure, shortened: as §1
[12] = Antioxidant activity assessed as inhibition of lipid peroxidation at 0.0625 g/L after 2 hrs by beta carotene bleaching method; assay type: functional; procedure, shortened: as §1
[13] = tested on: Radical scavenging activity; assay: Antioxidant activity assessed as DPPH radical scavenging activity at 0.125 g/L; assay type: functional; procedure, shortened: as §3
Erythrocyte [14] = assay: Inhibition of AAPH-induced ram erythrocyte hemolysis at 0.250 g/L; assay type: functional; details: Ovis aries; procedure, shortened: as §2
[15] = tested on: Radical scavenging activity; assay: Antioxidant activity assessed as DPPH radical scavenging activity at 0.0312 g/L; assay type: functional; procedure, shortened: as §3
[16] = tested on: Radical scavenging activity; assay: Antioxidant activity assessed as DPPH radical scavenging activity; assay type: functional; procedure, shortened: as §3
Erythrocyte [17] = assay: Inhibition of AAPH-induced ram erythrocyte hemolysis at 0.125 g/L; assay type: functional; details: Ovis aries; procedure, shortened: as §2
[18] = Antioxidant activity assessed as inhibition of lipid peroxidation at 0.250 g/L after 2 hrs by beta carotene bleaching method; assay type: functional; procedure, shortened: as §1
Erythrocyte [19] = assay: Inhibition of AAPH-induced ram erythrocyte hemolysis; assay type: functional, cell-based; details: Ovis aries; procedure, shortened: as §2
Erythrocyte [20] = assay: Inhibition of AAPH-induced ram erythrocyte hemolysis at 1 g/L; assay type: functional; details: Ovis aries; procedure, shortened: as §2
[21] = Antioxidant activity assessed as inhibition of lipid peroxidation at 2 g/L after 2 hrs by beta carotene bleaching method; assay type: functional; procedure, shortened: as §1

- EC50 [2]: 22.7 µg/mL (≈ 72.4 µM)
- EC50 [11]: 8.73 µg/mL (≈ 27.9 µM)
- EC50 [16]: 17.3 µg/mL (≈ 55.2 µM)
SMILES: COc1ccc(Nc2cccc3c(C)c(C)sc23)cc1OC
- inhibition [1]: 91.4%
- inhibition at 62.5 µg/mL (Erythrocyte [3]): 61.2%
- inhibition at 15.6 µg/mL (Erythrocyte [4]): 47.8%
- inhibition at 31.2 µg/mL (Erythrocyte [5]): 58.3%
- inhibition [6]: 89.3%
- Activity [7]: 86.9%
- Activity [8]: 94.7%
- Activity [9]: 47.3%
- inhibition [10]: 100%
- inhibition [12]: 100%
- Activity [13]: 92.1%
- inhibition at 250 µg/mL (Erythrocyte [14]): 62.9%
- Activity [15]: 72.4%
- inhibition at 125 µg/mL (Erythrocyte [17]): 62.1%
- inhibition [18]: 100%
- EC50 (Erythrocyte [19]): 18.9 µg/mL (≈ 60.3 µM)

- EC50 [2]: > 250 µg/mL
- EC50 [11]: 16 µg/mL (≈ 57.5 µM)
- EC50 [16]: > 250 µg/mL
SMILES: Cc1sc2c(Nc3ccc(C#N)cc3)cccc2c1C
- inhibition [1]: 67.3%
- inhibition at 62.5 µg/mL (Erythrocyte [3]): 62.1%
- inhibition at 15.6 µg/mL (Erythrocyte [4]): 48.3%
- inhibition at 31.2 µg/mL (Erythrocyte [5]): 59.4%
- inhibition [6]: 49.6%
- Activity [7]: 0%
- Activity [8]: 3.1%
- Activity [9]: 0%
- inhibition [10]: 71%
- inhibition [12]: 69%
- Activity [13]: 0.5%
- inhibition at 250 µg/mL (Erythrocyte [14]): 66.4%
- Activity [15]: 0%
- inhibition at 125 µg/mL (Erythrocyte [17]): 62.6%
- inhibition [18]: 79.6%
- EC50 (Erythrocyte [19]): 18 µg/mL (≈ 64.7 µM)

- EC50 [2]: > 250 µg/mL
- EC50 [11]: 17.3 µg/mL (≈ 68 µM)
- EC50 [16]: > 250 µg/mL
SMILES: Cc1sc2c(Nc3cccnc3)cccc2c1C
- inhibition [1]: 65.4%
- inhibition at 62.5 µg/mL (Erythrocyte [3]): 66.9%
- inhibition at 15.6 µg/mL (Erythrocyte [4]): 41.8%
- inhibition at 31.2 µg/mL (Erythrocyte [5]): 56.8%
- inhibition [6]: 48.1%
- Activity [7]: 5.5%
- Activity [8]: 15.5%
- Activity [9]: 2.5%
- inhibition [10]: 76.1%
- inhibition [12]: 70.9%
- Activity [13]: 9%
- inhibition at 250 µg/mL (Erythrocyte [14]): 74.1%
- Activity [15]: 2.8%
- inhibition at 125 µg/mL (Erythrocyte [17]): 69.3%
- inhibition [18]: 86.2%
- EC50 (Erythrocyte [19]): 24.1 µg/mL (≈ 94.7 µM)

- EC50 [2]: 98.7 µg/mL (≈ 348 µM)
- EC50 [11]: 13.7 µg/mL (≈ 48.3 µM)
- EC50 [16]: > 250 µg/mL
SMILES: COc1cccc(Nc2cccc3c(C)c(C)sc23)c1
- inhibition [1]: 62.9%
- inhibition at 62.5 µg/mL (Erythrocyte [3]): 58%
- inhibition at 15.6 µg/mL (Erythrocyte [4]): 40.3%
- inhibition at 31.2 µg/mL (Erythrocyte [5]): 44.3%
- inhibition [6]: 56.8%
- Activity [7]: 13.5%
- Activity [8]: 28.4%
- Activity [9]: 7.9%
- inhibition [10]: 82.6%
- inhibition [12]: 68.9%
- Activity [13]: 22.2%
- inhibition at 250 µg/mL (Erythrocyte [14]): 66.7%
- Activity [15]: 13.4%
- inhibition at 125 µg/mL (Erythrocyte [17]): 63.1%
- inhibition [18]: 84.8%
- EC50 (Erythrocyte [19]): 44.2 µg/mL (≈ 156 µM)

- EC50 [2]: 21.6 µg/mL (≈ 76.2 µM)
- EC50 [11]: 8.45 µg/mL (≈ 29.8 µM)
- EC50 [16]: 14 µg/mL (≈ 49.4 µM)
SMILES: COc1ccc(Nc2cccc3c(C)c(C)sc23)cc1
- inhibition [1]: 96.8%
- inhibition at 62.5 µg/mL (Erythrocyte [3]): 65.1%
- inhibition at 15.6 µg/mL (Erythrocyte [4]): 43.4%
- inhibition at 31.2 µg/mL (Erythrocyte [5]): 61.2%
- inhibition [6]: 92.3%
- Activity [7]: 88.4%
- Activity [8]: 93.3%
- Activity [9]: 55.8%
- inhibition [10]: 100%
- inhibition [12]: 99.7%
- Activity [13]: 91.1%
- inhibition at 250 µg/mL (Erythrocyte [14]): 66.7%
- Activity [15]: 85.8%
- inhibition at 125 µg/mL (Erythrocyte [17]): 65.9%
- inhibition [18]: 100%
- EC50 (Erythrocyte [19]): 21.4 µg/mL (≈ 75.5 µM)

SMILES: O=C1O[C@H]([C@@H](O)CO)C(O)=C1O [ASCORBIC ACID]
- inhibition at 1000 µg/mL (Erythrocyte [20]): 94.6%

SMILES: CC(C)(C)c1cc(O)ccc1O
- inhibition [21]: 82.2%

- EC50 [2]: > 250 µg/mL
- EC50 [11]: > 250 µg/mL
- EC50 [16]: > 250 µg/mL
SMILES: Cc1sc2c(Nc3ccccn3)cccc2c1C
- inhibition [1]: 42.9%
- inhibition at 62.5 µg/mL (Erythrocyte [3]): 53%
- inhibition at 15.6 µg/mL (Erythrocyte [4]): 38.4%
- inhibition at 31.2 µg/mL (Erythrocyte [5]): 44.5%
- inhibition [6]: 40.7%
- Activity [7]: 4.9%
- Activity [8]: 9%
- Activity [9]: 0.4%
- inhibition [10]: 45.9%
- inhibition [12]: 45.8%
- Activity [13]: 8.8%
- inhibition at 250 µg/mL (Erythrocyte [14]): 69.5%
- Activity [15]: 2.6%
- inhibition at 125 µg/mL (Erythrocyte [17]): 64.6%
- inhibition [18]: 47.2%
- EC50 (Erythrocyte [19]): 51.4 µg/mL (≈ 202 µM)
